In the library only some 5.9% were active in any assay of this set; here they are far more common.
HIV Rev-RRE inh: HIV-1 Rev-RRE binding inhibitors, primary screen, biochemical, FRET, protein-RNA interaction; inhibition, % at 8 µM; 0.79% of 97,000 active; P05866; Rev peptide-RRE RNA binding;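 active = inhibition above the screen-wide mean plus 3 SD, cut at about 35% in these data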;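 also: 0% = median DMSO wells and 100% = median Neomycin B control wells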
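Assay system: Rev peptide and RRE RNA, both fluorescently labelled; times: 5 min preincubation and 15 min binding, 25 °C; detection: FRET, ex 480 nm, em 540 and 671 nm; read-out basis: % inhibition from 671/540 nm acceptor-to-donor ratio, scaled between controls; benchmarks: DMSO low control, neomycin B high control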
Phagocyt inh: inhibitors of macrophage phagocytosis, primary screen, imaging, J774A.1 cells, IgG beads | J774A.1 macrophage IgG-bead phagocytosis | inhibition, % at 5 µM | 0.07% of 110,000 active;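 active = inhibition above the mean of the plate negative controls plus 5 SD, cut at about 13% in these data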;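 also: phagocytic index as fraction of beads internalized from green versus red external bead signal; plate controls were DMSO negative control for no effect and cytochalasin-D positive control for full effect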
hDAT+cocaine: changed hDAT dopamine uptake under cocaine IC80, either direction, primary screen, cocaine antagonist project, cell-based, LLC-PK1 hDAT, [14C]-dopamine uptake, MLSMR | Sodium-dependent dopamine transporter (Homo sapiens), Q01959 | LLC-PK1 hDAT cells, [14C]-dopamine uptake with cocaine IC80; actives deviate in either direction | B-score at 10 µM | 1.3% of 110,000 active | AID 449768, 2010;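 active = Z score or B-score, a plate-position-corrected score, falls beyond the plate's 99.7% confidence bounds, in either direction; inactive = both scores lie inside the 99.7% bounds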;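 also: scored against the spread of the other compound wells on the same plate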
Cav32 inh: Cav3.2 calcium influx blockers – cell-based, Fluo-4 calcium fluorescence, FDSS, MLSMR library, primary screen; Voltage-dependent T-type calcium channel subunit alpha-1H (Homo sapiens), O95180; Cav3.2-expressing cells; stronger effect = lower value; B-score at 10 µM; 4% of 100,000 active;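 active = single-dose well whose peak fluorescence ratio is a statistical outlier from its plate by either plate-standardised score or position-corrected B-score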
Target sequence (O95180 whole entry, looked up): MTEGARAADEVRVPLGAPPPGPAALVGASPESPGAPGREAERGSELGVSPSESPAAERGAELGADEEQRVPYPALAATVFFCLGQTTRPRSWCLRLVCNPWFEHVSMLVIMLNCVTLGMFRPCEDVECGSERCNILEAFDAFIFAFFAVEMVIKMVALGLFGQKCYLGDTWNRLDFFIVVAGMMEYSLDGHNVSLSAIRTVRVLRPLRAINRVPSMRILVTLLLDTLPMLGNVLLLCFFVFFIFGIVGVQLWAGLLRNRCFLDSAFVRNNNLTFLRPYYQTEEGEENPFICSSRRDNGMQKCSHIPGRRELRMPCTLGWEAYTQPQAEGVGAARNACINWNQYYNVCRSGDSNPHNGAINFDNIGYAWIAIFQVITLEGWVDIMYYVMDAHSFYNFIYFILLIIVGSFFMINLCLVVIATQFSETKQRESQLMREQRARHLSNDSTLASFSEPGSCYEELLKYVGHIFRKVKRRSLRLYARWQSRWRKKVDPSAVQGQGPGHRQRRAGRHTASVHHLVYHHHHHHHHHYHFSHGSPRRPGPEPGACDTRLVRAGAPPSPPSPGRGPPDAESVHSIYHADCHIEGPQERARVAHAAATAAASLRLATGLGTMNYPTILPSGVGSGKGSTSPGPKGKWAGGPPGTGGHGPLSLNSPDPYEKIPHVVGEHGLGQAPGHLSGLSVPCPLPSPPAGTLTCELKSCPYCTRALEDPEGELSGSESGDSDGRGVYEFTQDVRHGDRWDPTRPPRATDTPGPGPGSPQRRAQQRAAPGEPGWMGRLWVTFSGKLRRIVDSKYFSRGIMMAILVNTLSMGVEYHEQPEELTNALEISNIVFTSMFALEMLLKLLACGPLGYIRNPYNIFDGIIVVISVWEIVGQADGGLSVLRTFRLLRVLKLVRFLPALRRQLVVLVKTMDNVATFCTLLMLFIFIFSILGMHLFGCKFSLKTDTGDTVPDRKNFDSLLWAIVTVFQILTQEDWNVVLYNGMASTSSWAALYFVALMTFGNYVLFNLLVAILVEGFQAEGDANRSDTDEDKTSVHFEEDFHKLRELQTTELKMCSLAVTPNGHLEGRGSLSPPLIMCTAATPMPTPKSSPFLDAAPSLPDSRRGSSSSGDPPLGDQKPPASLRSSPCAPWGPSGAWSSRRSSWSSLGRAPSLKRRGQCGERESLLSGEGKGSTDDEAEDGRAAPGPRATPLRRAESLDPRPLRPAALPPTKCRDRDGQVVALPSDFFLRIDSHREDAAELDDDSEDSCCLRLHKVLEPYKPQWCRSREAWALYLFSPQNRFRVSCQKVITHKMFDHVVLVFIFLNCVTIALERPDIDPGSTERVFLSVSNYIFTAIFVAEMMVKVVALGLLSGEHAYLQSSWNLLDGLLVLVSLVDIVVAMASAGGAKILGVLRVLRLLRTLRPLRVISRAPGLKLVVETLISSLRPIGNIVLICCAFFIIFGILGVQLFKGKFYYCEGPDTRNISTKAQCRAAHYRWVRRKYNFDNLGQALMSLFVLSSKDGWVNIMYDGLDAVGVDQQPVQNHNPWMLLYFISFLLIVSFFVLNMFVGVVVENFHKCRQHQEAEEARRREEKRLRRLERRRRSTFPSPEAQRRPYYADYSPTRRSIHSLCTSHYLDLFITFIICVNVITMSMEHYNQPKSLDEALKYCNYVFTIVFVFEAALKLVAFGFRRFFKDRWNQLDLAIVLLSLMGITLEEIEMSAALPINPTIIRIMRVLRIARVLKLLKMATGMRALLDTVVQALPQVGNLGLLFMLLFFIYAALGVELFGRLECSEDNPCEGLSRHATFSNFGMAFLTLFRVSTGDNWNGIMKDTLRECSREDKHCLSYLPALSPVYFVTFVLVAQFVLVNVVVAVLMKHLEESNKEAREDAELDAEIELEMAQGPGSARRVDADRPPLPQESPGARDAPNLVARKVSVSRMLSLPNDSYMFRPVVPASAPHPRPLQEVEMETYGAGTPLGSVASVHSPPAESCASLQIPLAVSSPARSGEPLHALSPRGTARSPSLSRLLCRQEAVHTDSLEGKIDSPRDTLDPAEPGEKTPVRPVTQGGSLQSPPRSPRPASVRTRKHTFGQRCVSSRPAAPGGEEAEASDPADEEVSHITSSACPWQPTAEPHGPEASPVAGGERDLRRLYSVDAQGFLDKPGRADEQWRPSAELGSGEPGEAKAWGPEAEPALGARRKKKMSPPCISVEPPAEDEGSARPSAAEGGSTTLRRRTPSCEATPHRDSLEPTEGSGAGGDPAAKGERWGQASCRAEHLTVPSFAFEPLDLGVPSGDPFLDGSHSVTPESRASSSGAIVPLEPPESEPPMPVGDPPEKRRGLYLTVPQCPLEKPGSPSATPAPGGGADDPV
Pyk2 oligo antag: antagonists of Pyk2 self-association, primary screen, Q293 cells, FERM NanoBiT luminescence, HTS; Protein-tyrosine kinase 2-beta (Homo sapiens), Q14289; stronger effect = lower value; z-score (the deposit names both 25 µM and 10 µM); 0.83% of 99,000 active;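 active = Z-score of -3 or lower, scaled per plate to the spread of control and sample wells; inactive = z-score above -3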;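 also: negative z-score means lost luminescence so less FERM oligomerization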
Measles CPE: compounds protecting cells from measles virus cytopathic effect, primary screen, measles RdRp inhibitor project, single point, MLSMR library, absorbance | Measles virus-infected cells, CPE protection | 1.5% of 140,000 active | AID 841, 2007 | protection (pct of control), % at 4 µM; in the data active = protection mostly above about 24%, no sharp cut-off; inactive = mostly below about 26%
Numbers without * were called inactive; x = not tested or not shown; ! = a repeat was not active; [ ] = remark or other dose.

SMILES	HIV Rev-RRE inh	Phagocyt inh	hDAT+cocaine	Cav32 inh	Pyk2 oligo antag	Measles CPE
CC/C(O)=C1\C(=O)CC(c2ccccc2)CC1=NCCc1c(C)[nH]c2ccc(C)cc12 (stereo not given)	x	x	0.41	-4.6*	x	5
CC(=O)C1=C(O)C(=O)N(c2nccs2)C1c1ccc(Br)cc1 (stereo not given)	2	0	-0.96	-3.6	-0.14	21
COc1ccc(NC(=O)C2CCCCN2CC(=O)OCc2ccccc2)cc1OC (stereo not given)	4	-1	0.25	-0.67	-0.12	2
CCOc1ccc(C2C=C(c3ccccc3)Nc3ncnn32)cc1 (stereo not given)	40*	-5	0.45	-1.7	x	4
CC(=O)Nc1ccc(C(=O)OCC(=O)Nc2ccccc2Sc2ccccc2)cc1	x	-4	x	x	-3.1*	9
CCc1nc2ccccc2c(=O)n1NC(=O)c1c(O)c2cccc3c2n(c1=O)CCC3	4	-2	0.13	-6.1*	1.2	22
CC(=O)c1cn(CCC(C)C)c(=O)[nH]c1=O	x	0	x	x	x	7
Cc1cccc(C(=O)N2CCc3cc(-c4nc(NC(=O)Cn5nnc6ccccc6c5=O)sc4C)ccc32)c1	x	-4	x	x	x	33
CCN(CC(=O)Nc1ccc([N+](=O)[O-])cc1OC)CC(=O)NC(C)(C)C	x	0	x	x	0.2	15
COc1ccc(CNCC(O)(c2ccc(Cl)cc2)c2ccc(Cl)cc2)cc1	16	0	0.53	-0.63	-0.7	5
O=C(NCCNC(=O)c1cc(OCC(F)(F)F)ccc1OCC(F)(F)F)Nc1ccc(Cl)cc1	14	0	0.52	-4.1*	x	11
CCOc1c(C)cc(-c2ncccc2O)cc1C	6	-1	-7.9*!	0.72	-0.55	5
O=C(NCC1OCCc2ccccc21)c1ccc(NC(=O)c2cccc(Br)c2)cc1 (stereo not given)	x	-2	x	x	0.01	7
CCOC(=O)c1ccc(-c2c(C(=O)OCC)oc3cc(O)c(CC)cc3c2=O)o1	2	3	0.067	-0.83	-3.7*	1
CCn1c(=NC(=O)CSC(C)=O)sc2ccccc21	7	0	-1.7	-7.3*	1.7	11
N#Cc1ccc(-n2nccc2-c2cnc3n(c2=O)CCS3)cc1	9	-1	-1.1	0.41	0.64	41*
Cc1cc(C)nc(N=Nc2c(O)n(Cc3ccc(Cl)cc3)c3ccccc23)n1	x	-15	x	x	x	20
C=Cn1ccnc1P(=S)(c1ccc2c(c1)c1ccccc1n2CC)c1nccn1C=C	-4	x	0.27	-5.2*	-1.1	16
CCN(CC)CCNC(=O)C(=O)NCC1OCCN1S(=O)(=O)c1ccc([N+](=O)[O-])cc1 (stereo not given)	x	-3	x	x	x	4
CCc1sc(NC(=O)COC)nc1-c1ccccc1	1	0	-0.4	0.44	0.68	28*
C=CCN1C(=O)C(C)(C)Nc2ccccc21	6	-2	0.15	0.42	-0.71	14
CCCOc1ccc(C(=O)NCC(c2ccco2)N(C)C)cc1 (stereo not given)	x	-8	x	x	x	5
COc1ccc(Cc2nnc(NC(=O)c3c(-c4ccccc4)noc3C)s2)cc1	12	-1	2	-5.2*	-2.5	8
COc1ccc(Nc2nc(NCc3ccco3)nc(N/N=C/c3ccccc3)n2)cc1	1	1	1.2	-7.6*	-3.2*	24
CCOc1ccc(-c2nn(-c3ccccc3)cc2/C=C2\SC(=S)N(Cc3ccco3)C2=O)cc1	x	-10	x	x	x	6
SMILES	HIV Rev-RRE inh	Phagocyt inh	hDAT+cocaine	Cav32 inh	Pyk2 oligo antag	Measles CPE
CC1(c2nnc(-c3cccc(Cl)c3)o2)CC(c2cccnc2)=NO1 (stereo not given)	x	x	0.012	1	x	x
COc1ccc(OC)c(NC(=O)C23CC4CC(C2)CC(n2cnc(Br)n2)(C4)C3)c1	10	-1	1.9	0.67	-0.06	41
COc1ccc(NC(=O)NN(C(=O)c2ccccc2)C(C)(C)C)cc1	x	-2	x	x	-0.14	17
Cc1ccc(NC(=O)c2cnn(-c3ccccc3)c2NC(=O)c2ccco2)cc1C	0	-3	0.42	-0.99	-1.8	1
CN(c1ccc(C(=O)N2CCN(Cc3ccc4c(c3)OCO4)CC2)cc1)S(=O)(=O)c1ccccc1	8	0	3.5*	-2.3	0.16	8
CN(C(=O)Cc1noc2ccccc12)c1ccccc1	x	1	x	x	x	18
O=c1c2ccccc2c2ccccc2c(=O)n1Cc1cccnc1	x	x	-0.43	0.21	-0.09	19
O=C(CSc1nc2ccc(Cl)cc2[nH]1)N1CCN(C(=O)c2ccco2)CC1	x	-2	x	x	x	18
NC(=S)NNC(=O)Nc1ccc(Cl)c(Cl)c1	x	3	x	x	x	6
C/C(Cn1nnc([N+](=O)[O-])n1)=N\NC(=O)c1cccc(Cl)c1	3	0	0.13	-0.07	0.23	11
CCOC(=O)C(NC(=O)Nc1ccc(Cl)cn1)(Oc1ccc(F)cc1)C(F)(F)F (stereo not given)	x	-6	x	x	-0.12	20
CC/C(=N/N=C(\CC)c1ccccc1)c1ccccc1	x	-3	x	x	x	3
CCN(C(=O)c1ccc(C(C)(C)C)cc1)c1nnc(Cn2nnc3ccccc32)s1	3	-1	-1	-8*	-1.5	3
COC(=O)C1=C(N)c2ccccc2C1(C#N)c1ccccc1 (stereo not given)	8	0	0.021	-9*	-2.7	17
Fc1ccc(-c2cc(C(F)(F)F)nc(NCc3cccs3)n2)cc1	x	-3	x	x	x	7
Cc1onc(-c2ccccc2Cl)c1C(=O)Nc1ccccc1N1CCOCC1	11	0	1.6	-3.2	-0.78	10
CN1c2ccccc2-c2nc3ccccc3n2C1c1cccs1 (stereo not given)	x	-5	x	x	x	23
CCN(CC)C(=O)CSc1nc2c(sc(=S)n2-c2ccccc2)c(=O)n1Cc1ccco1	2	-1	0.89	-6.6*	-1	9
C=CC[C@]12C[C@@H](OC)C(=O)C=C1O[C@@H](c1ccc(OC)c(OC)c1)[C@H]2C	x	x	-0.3	1.8	x	x
CC1(OC(=O)c2cccs2)C(=O)C=C2C=C(C3CC3)OC=C2C1=O (stereo not given)	x	x	-0.35	-2.8*	x	x
CCCCCCCCn1c(N2CCN(c3cccc(Cl)c3)CC2)nc2c1c(=O)[nH]c(=O)n2C	11	0	1.2	-2	-0.02	7
Cn1c(=O)c(NCCc2ccccc2)c2c3c(cccc31)C(=O)c1ccccc1-2	140*[fluorescence artefact?]	-1	2.1	-11*	1.2	29
CCCCCCn1c(COc2ccccc2F)nnc1SCC(=O)N1c2ccccc2NC(=O)C1(C)C	-2	0	0.57	-5.9*	0.02	2
O=C(Nc1nc(-c2ccccc2)c(-c2ccccc2)o1)c1ccc(F)cc1	10	x	1.4	-5.8*	1.1	6
CCOC(=O)CN1C(=O)N[C@@H](c2cccc(C(F)(F)F)c2)C(C(=O)OC)=C1C	x	x	-0.18	0.38	x	x

Screening results (PubChem)
